Screens deposited in PubChem by several laboratories.
Diaph inh CS – diaphorase inhibition or chemical oxidation counter-screen; diaphorase resazurin-to-resorufin fluorescence, NADH, 16 min; bacterial (C. kluyveri) enzyme, not human; inhibition, % at 20 µM; hit rate 0.69% among 190,000; AID 1217;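 active = primary screen inhibition at 20 µM above a set limit, cut at about 50% in these data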;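 also: plate controls were DMSO with full reaction for no effect and wells lacking NADH for full effect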
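Assay system: diaphorase enzyme from Clostridium kluyveri. Quantity: enzyme working solution with 0.14 U/mL diaphorase. Schedule: reaction incubation of 16 min at room temperature. Technique: resorufin fluorescence, excitation 544 nm, emission 590 nm. Controls: No-NADH positive control and DMSO neutral control.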
PfGluPho inh – PfG6PD (Plasmodium falciparum) enzyme inhibition; PfGluPho enzyme, NADPH resazurin-diaphorase fluorescence; inhibition, % at 20 µM; hit rate 0.78% among 350,000; AID 504690;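 active = inhibition reaching at least a set limit at 20 µM in the primary screen, cut at about 59% in these data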;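 also: 0% = DMSO wells with substrate and 100% = DMSO wells lacking glucose-6-phosphate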
G6PDH CS – L. mesenteroides G6PDH inhibition counter-screen | Purified L. mesenteroides G6PDH, diaphorase/resazurin coupled fluorescence, 45 min | inhibition, % at 5 µM | hit rate 0.12% among 200,000
L major viab – reduces viability of Leishmania major promastigotes; resazurin fluorescence viability; inhibition, % at 10 µM; hit rate 9% among 200,000;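 also: promastigotes grown with compound for 44 hours at 28 °C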
Diaphorase act – diaphorase activation or chemical reduction counter-screen. Diaphorase/resazurin coupled assay, resorufin fluorescence, 16 min; stronger effect = higher value; 1 = vehicle wells, 0 = NADH-free wells. hit rate 0.005% among 190,000. activation factor at 20 µM;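 active = diaphorase activity raised at least twofold by the compound at 20 µM; inactive = activation factor below 2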
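Measured by – red resorufin fluorescence at 544/590 nm excitation/emission · Test system – Clostridium kluyveri diaphorase, purified enzyme · Incubation – reaction time 16 min, room temperature · Buffer or medium – 50 mM HEPES pH 7.4 with 4.542 mM MgCl2, 0.005% Tween 20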
Redox H2O2 prof – compounds producing H2O2 with reducing agent – biochemical, NIH compound library profiling, artefact control for MLSCN library redox annotation, primary screen; DTT-dependent redox cycling H2O2, phenol red/HRP absorbance; 100% = 100 µM peroxide control, 0% = buffer; activation, % at 10 µM; hit rate 0.03% among 200,000;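 active = activation of at least 50% relative to the plate's high and low controls in the primary single-dose screen; inactive = activation below 50%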;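 also: compound incubated with DTT at 0.8 mM final as the reducing agent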
* marks the source's active call; other numbers are inactive results; / = not tested or not shown. The sample as a whole holds a higher share of hits than the screen did. Rule as the data show it, unless noted: active = inhibition above about 50%; inactive = the rest.

SMILES	Diaph inh CS	PfGluPho inh	G6PDH CS	L major viab	Diaphorase act	Redox H2O2 prof
O=C(c1ccccc1NS(=O)(=O)c1ccc(F)cc1)N1CCc2ccccc21	22.0	-8.7	-3.5	-7.8	0.8	-0.1
COCCn1c(-c2cccs2)csc1=Nc1cccnc1	2.9	51.1	-2.7	1.7	1	-1.9
COc1ccc(NC(=O)C(Cl)=C(Cl)Cl)cn1	6.7	6.7	-0.5	5.4	0.9	-1.2
COc1ccc2nc(SCC(=O)Nc3ccc4sc(C)nc4c3)c(C#N)cc2c1	9.7	12.8	-56.1	-4.4	0.9	-3.0
Clc1ccc(COc2ccccc2CNCc2cccnc2)cc1	7.2	34.2	6.8	98.8*	0.9	0.3
O=C(N/N=C/c1ccccn1)c1cc(-c2ccc(Br)cc2)nc2ccccc12	/	-8.6	/	/	/	/
COc1cccc(NC(=O)CCN2C(=O)c3cccc([N+](=O)[O-])c3C2=O)c1	/	-5.6	/	/	/	/
COc1ccc(/C=C2\SC(=O)N(CC(=O)NNC(=O)c3ccccc3O)C2=O)cc1	-0.5	-30.3	-0.1	-5.2	1	-0.5
O=C1CN(c2nc(-c3cccs3)nc3sc4c(c23)CCCC4)CCN1	34.1	28.3	-0.3	75.9*	0.7	-0.2
O=C(Nc1ncccc1Cl)c1cccc(F)c1	19.2	-2.7	0.3	-6.6	0.8	0.2
COc1ccc(C(=O)/C=C/c2ccc(OC)c(COc3ccccc3F)c2)cc1	8.7	-4.9	-19.4	44.9	0.9	0.8
CCCCN1C(=O)NC(NC(=O)c2ccco2)(C(F)(F)F)C1=O (stereo not drawn)	13.4	5.1	-2.0	-2.2	0.9	2.1
CC(C)Oc1ccc(C(=O)CCN2CCOCC2)cc1	/	16.4	/	/	/	/
Cc1ccc(S(=O)(=O)N2C=CC(C(F)(F)F)=NCC2)cc1	9.5	-10.8	4.6	-3.6	0.9	0.2
O=C(CNS(=O)(=O)c1c(Cl)cccc1Cl)OCc1csc(-c2ccccc2)n1	16.9	-3.6	2.5	56.9*	0.8	0.2
COc1ccc(CCNC(=O)Cc2cccs2)cc1	17.7	-17.7	-2.7	56.4*	0.8	0.2
CCCNC(=O)C1CC(c2cccc(F)c2)=NO1 (stereo not drawn)	/	-15.8	/	/	/	/
COc1ccc(C(=O)NCCN2CCOCC2)cc1[N+](=O)[O-]	/	-19.5	/	/	/	/
c1ccc(-c2nc(NCc3cccnc3)c3oc4ccccc4c3n2)cc1	10.6	5.5	-0.2	87.9*	0.9	0.4
[O-]/[N+](=C\c1ccncc1)c1ccc(Br)cc1	9.2	91.0*	4.9	1.3	0.9	-0.3
Cc1cc(C)n(CC(O)CN(c2ccccc2)S(=O)(=O)c2ccccc2)n1 (stereo not drawn)	4.2	-17.8	6.7	0.0	1	0.5
CC1CN(S(=O)(=O)c2ccc(NC(=O)c3cc(-c4ccccc4O)n[nH]3)cc2)CC(C)O1 (stereo not drawn)	30.8	-14.0	12.8	99.8*	0.7	0.5
CCOc1ccc(NC(=O)CCCN2C(=S)NC(C)(C)CC2C)cc1 (stereo not drawn)	0.0	-8.3	-15.1	59.1*	1	0.6
Cc1c(Cl)cccc1NC(=S)NCc1ccccc1	/	18.8	/	72.5*	/	-3.1
Cc1ccccc1-c1nc(CN2CCC(C(=O)NC3CCN(Cc4ccccc4)CC3)CC2)c(C)o1	/	6.4	/	99.7*	/	-0.6
SMILES	Diaph inh CS	PfGluPho inh	G6PDH CS	L major viab	Diaphorase act	Redox H2O2 prof
Cc1c(C)n(CCc2ccccc2)c2ncnc(NCCCN(C)C)c12	/	6.6	/	/	/	/
O=C(O)c1cccc(Oc2ccc([N+](=O)[O-])cc2)c1	-0.5	-2.0	7.9	58.5*	1	-0.1
CCOC(=O)c1c(C)oc2ccc(O)c(CN(C)C)c12	17.5	7.8	-21.4	0.8	0.8	-3.0
Cc1cccc(-n2c(CNC(=O)c3ccc(S(=O)(=O)N(C)C)cc3)nnc2SCC(=O)Nc2ccc(F)cc2)c1	17.5	5.0	16.7	-8.4	0.8	-0.3
O=S(=O)(c1ccc(Cl)cc1)N1CCN(C2CCCCCC2)CC1	10.5	-10.4	6.2	89.7*	0.9	1.2
O=C(CC1S/C(=N/N=C/c2cccs2)NC1=O)Nc1ccc(Cl)cc1 (stereo not drawn)	4.3	-13.8	-11.9	99.4*	1	0.5
COc1cccc(C2CC(c3ccccc3Cl)Nc3ncnn32)c1 (stereo not drawn)	/	-14.3	/	-2.7	/	0.9
Cc1cccc(NS(=O)(=O)c2nnc(NC(=O)c3cccc(C)c3)s2)c1	/	-30.1	/	/	/	/
CN(C1=C(NC(=O)c2ccc(Cl)cc2)C(=O)c2ccccc2C1=O)c1ccccc1	42.6	43.0	13.8	63.8*	0.6	0.6
